Measurements from ChEMBL document CHEMBL2396649, “Synthesis and antibacterial activity of novel phosphonium salts on the basis of pyridoxine” (Bioorg Med Chem, 2013).
Converted amounts (≈) assume the structure as drawn. The source made the active and inactive calls. The rule behind the calls is not given here.

Legend:
[1] = tested on: Klebsiella pneumoniae; assay: Antibacterial activity against Klebsiella pneumoniae assessed as growth inhibition after 18 to 24 hrs; type: functional
Procedure, shortened: (§1)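 Clinical isolates from a regional epidemiology institute. Broth microdilution: inoculum 5 × 10⁵ CFU/ml in Müller-Hinton broth (pH 7.3) with serial concentrations of salts, incubated at 35 °C for 18–24 h. MIC taken as lowest concentration with no detectable bacterial growth.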

[2] = tested on: Proteus; assay: Antibacterial activity against Proteus spp. assessed as growth inhibition after 18 to 24 hrs; type: functional; procedure, shortened: as §1
[3] = tested on: Staphylococcus epidermidis; assay: Antibacterial activity against Staphylococcus epidermidis assessed as growth inhibition after 18 to 24 hrs; type: functional; procedure, shortened: as §1
[4] = tested on: Staphylococcus aureus; assay: Antibacterial activity against Staphylococcus aureus assessed as growth inhibition after 18 to 24 hrs; type: functional; procedure, shortened: as §1
[5] = tested on: Staphylococcus aureus; assay: Antibacterial activity against Staphylococcus aureus 25923 assessed as increase in hydrodynamic diameter of plasmid DNA at 0.01 mg/ml after 1 hr by light scatterning method (reference value: 360.7 +/- 18 nm); type: functional
[6] = tested on: Staphylococcus aureus; assay: Antibacterial activity against Staphylococcus aureus 25923 assessed as DNA fragmentation at 10 ug/ml after 1 hr by SYBR green staining-based fluorescent microscopic analysis; type: functional, organism-based
Procedure, shortened: (§2)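 S. aureus 25923 pre-grown on blood agar at 37 °C, cultured overnight in Müller-Hinton broth (pH 7.3), pelleted and resuspended in PBS. After treatment, cells centrifuged 3000 g 15 min, washed twice in PBS, embedded in agarose microgels, lysed, stained with SYBR Green I and imaged by fluorescence microscopy.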

[7] = tested on: Staphylococcus aureus; assay: Antibacterial activity against Staphylococcus aureus 25923 assessed as decrease in zeta potential of plasmid DNA at 0.01 mg/ml after 1 hr by light scatterning method (reference value: -50.7 +/- 1 mV); type: functional
[8] = tested on: Staphylococcus aureus; assay: Antibacterial activity against Staphylococcus aureus 25923 assessed as increase in polydispersity index of plasmid DNA at 0.01 mg/ml after 1 hr by light scatterning method (reference value: 0.425 no unit); type: functional
[9] = tested on: Staphylococcus aureus; assay: Antibacterial activity against Staphylococcus aureus 25923 assessed as increase in hydrodynamic diameter of plasmid DNA at 0.1 mg/ml after 1 hr by light scatterning method (reference value: 360.7 +/- 18 nm); type: functional
[10] = Cytotoxicity against human skin fibroblasts after 72 hrs by MTT assay; parameters: species or system Skin fibroblast
Procedure, shortened: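 Human skin fibroblasts seeded at 3000 cells/well, attached overnight, then exposed to salt solutions (1 µg/ml–1 mg/ml) for 72 h at 37 °C, 5% CO₂. Cells washed with fresh medium and subjected to MTT assay; reduced product read at 550 nm. CC50 derived.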

[11] = tested on: Staphylococcus aureus; assay: Antibacterial activity against Staphylococcus aureus 25923 assessed as increase in polydispersity index of plasmid DNA at 0.1 mg/ml after 1 hr by light scatterning method (reference value: 0.425 no unit); type: functional
[12] = tested on: Staphylococcus aureus; assay: Antibacterial activity against Staphylococcus aureus 25923 assessed as decrease in zeta potential of plasmid DNA at 0.1 mg/ml after 1 hr by light scatterning method (reference value: -50.7 +/- 1 mV); type: functional
[13] = tested on: Staphylococcus aureus; assay: Antibacterial activity against Staphylococcus aureus 25923 assessed as partial DNA fragmentation at 0.01 to 10 mg/ml after 1 hr by agarose gel electrophoresis method
[14] = tested on: Staphylococcus aureus; assay: Antibacterial activity against Staphylococcus aureus 25923 assessed as DNA migration out of cells at 10 ug/ml after 1 hr by SYBR green staining-based fluorescent microscopic analysis; type: functional, organism-based; procedure, shortened: as §2

Structure (SMILES)	MIC [1]	MIC [2]	MIC [3]	MIC [4]	also measured
Cc1nc(C[P+](c2ccccc2)(c2ccccc2)c2ccccc2)c(C[P+](c2ccccc2)(c2ccccc2)c2ccccc2)c(CO)c1O	> 1000 µg/mL	> 1000 µg/mL	1000 µg/mL	1000 µg/mL	–
CC1(C)OCc2c(CO)c(CO)nc(C[P+](c3ccccc3)(c3ccccc3)c3ccccc3)c2O1.[Cl-]	> 1000 µg/mL	> 1000 µg/mL	> 1000 µg/mL	> 1000 µg/mL	–
Cc1nc(C[P+](c2ccccc2)(c2ccccc2)c2ccccc2)c(C[P+](c2ccccc2)(c2ccccc2)c2ccccc2)c2c1OC(C)(C)OC2.[Cl-].[Cl-]	> 1000 µg/mL	> 1000 µg/mL	5 µg/mL	5 µg/mL	Activity [5]: 500.9 nm; Activity [6]: Active; Activity [7]: -46.6 mV; Activity [8]: 0.717; Activity [9]: 452.3 nm; CC50 at 72 h [10]: 160 µg/mL; Activity [11]: 0.844; Activity [12]: -35.2 mV; Activity [13]: Active; Activity [14]: Active
Cc1nc(C[P+](c2ccccc2)(c2ccccc2)c2ccccc2)c(CO)c(CO)c1O.Cl.[Cl-]	> 1000 µg/mL	> 1000 µg/mL	1000 µg/mL	1000 µg/mL	–
CC1(C)OCc2c(C[P+](c3ccccc3)(c3ccccc3)c3ccccc3)c(C[P+](c3ccccc3)(c3ccccc3)c3ccccc3)nc(C[P+](c3ccccc3)(c3ccccc3)c3ccccc3)c2O1.[Cl-].[Cl-].[Cl-]	> 1000 µg/mL	> 1000 µg/mL	50 µg/mL	50 µg/mL	–
Cc1nc(CO)c(C[P+](c2ccccc2)(c2ccccc2)c2ccccc2)c(CO)c1O.Cl.[Cl-]	> 1000 µg/mL	> 1000 µg/mL	1000 µg/mL	1000 µg/mL	–
Cl.OCc1nc(C[P+](c2ccccc2)(c2ccccc2)c2ccccc2)c(O)c(CO)c1CO.[Cl-]	> 1000 µg/mL	> 1000 µg/mL	> 1000 µg/mL	> 1000 µg/mL	–
Cc1ncc(C[P+](c2ccccc2)(c2ccccc2)c2ccccc2)c2c1OC(C)(C)OC2.[Cl-]	> 1000 µg/mL	> 1000 µg/mL	1000 µg/mL	1000 µg/mL	–
Cl.OCc1c(C[P+](c2ccccc2)(c2ccccc2)c2ccccc2)cnc(C[P+](c2ccccc2)(c2ccccc2)c2ccccc2)c1O.[Cl-].[Cl-]	> 1000 µg/mL	> 1000 µg/mL	250 µg/mL	250 µg/mL	–
Cl.OCc1c(O)c(C[P+](c2ccccc2)(c2ccccc2)c2ccccc2)nc(C[P+](c2ccccc2)(c2ccccc2)c2ccccc2)c1C[P+](c1ccccc1)(c1ccccc1)c1ccccc1.[Cl-].[Cl-].[Cl-]	> 1000 µg/mL	> 1000 µg/mL	500 µg/mL	500 µg/mL	–
Cc1ncc(C[P+](c2ccccc2)(c2ccccc2)c2ccccc2)c(CO)c1O.Cl.[Cl-]	> 1000 µg/mL	> 1000 µg/mL	1000 µg/mL	1000 µg/mL	–
CC1(C)OCc2c(C[P+](c3ccccc3)(c3ccccc3)c3ccccc3)cnc(C[P+](c3ccccc3)(c3ccccc3)c3ccccc3)c2O1.[Cl-].[Cl-]	> 1000 µg/mL	> 1000 µg/mL	50 µg/mL	62.5 µg/mL	–
CN[C@H](CC(C)C)C(=O)N[C@H]1C(=O)N[C@@H](CC(N)=O)C(=O)N[C@H]2C(=O)N[C@H]3C(=O)N[C@H](C(=O)N[C@H](C(=O)O)c4cc(O)cc(O)c4-c4cc3ccc4O)[C@H](O)c3ccc(c(Cl)c3)Oc3cc2cc(c3O[C@@H]2O[C@H](CO)[C@@H](O)[C@H](O)[C@H]2O[C@H]2C[C@](C)(N)[C@H](O)[C@H](C)O2)Oc2ccc(cc2Cl)[C@H]1O [VANCOMYCIN]	> 1000 µg/mL	> 1000 µg/mL	2.5 µg/mL (≈ 1.73 µM)	2.5 µg/mL (≈ 1.73 µM)	–
CC(=O)Oc1c(C)nc(C[P+](c2ccccc2)(c2ccccc2)c2ccccc2)c2c1COC(C)(C)OC2.[Cl-]	> 1000 µg/mL	> 1000 µg/mL	100 µg/mL	100 µg/mL	–
